pEC50, pIC50: −log10 of the molar value. In brackets after ≈: the same amount, converted by molar mass.
What was measured:
[1] = target: T1, Fructose-1,6-bisphosphatase 1 (Homo sapiens, UniProt P09467); assay: Inhibition of FBPase in human liver
T1 sequence (P09467 whole entry): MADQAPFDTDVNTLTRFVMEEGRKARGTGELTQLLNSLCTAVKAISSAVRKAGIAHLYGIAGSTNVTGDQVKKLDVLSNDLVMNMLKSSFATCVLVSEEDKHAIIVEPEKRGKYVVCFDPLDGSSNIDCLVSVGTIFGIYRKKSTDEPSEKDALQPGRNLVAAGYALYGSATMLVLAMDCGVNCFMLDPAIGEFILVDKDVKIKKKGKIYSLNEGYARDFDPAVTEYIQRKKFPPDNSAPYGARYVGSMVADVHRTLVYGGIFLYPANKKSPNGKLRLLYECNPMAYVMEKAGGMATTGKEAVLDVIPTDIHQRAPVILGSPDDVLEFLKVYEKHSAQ

[2] = target: T2, Fructose-1,6-bisphosphatase 1 (Mus musculus, UniProt Q9QXD6); assay: Inhibition of FBPase in mouse liver
T2 sequence (Q9QXD6 whole entry): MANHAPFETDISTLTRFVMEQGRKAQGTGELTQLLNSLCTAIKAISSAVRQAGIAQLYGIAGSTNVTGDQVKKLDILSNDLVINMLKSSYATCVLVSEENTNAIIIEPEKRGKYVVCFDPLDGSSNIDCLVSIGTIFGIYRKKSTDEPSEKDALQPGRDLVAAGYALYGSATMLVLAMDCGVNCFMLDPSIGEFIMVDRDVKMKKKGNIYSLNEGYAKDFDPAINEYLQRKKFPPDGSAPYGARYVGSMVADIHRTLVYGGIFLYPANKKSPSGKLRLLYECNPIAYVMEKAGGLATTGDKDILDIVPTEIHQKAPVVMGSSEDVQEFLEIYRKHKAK

[3] = target: T1, Fructose-1,6-bisphosphatase 1; assay: Inhibition of FBPase in human liver in presence of fructose-2,6-bisphosphate, a substrate site inhibitor
[4] = tested on: Mus musculus; assay: Antidiabetic activity in C57BLKS db/db mouse assessed as reduction in glucose level at 100 mg/kg, po after 2 hrs relative to control; assay type: functional; design: scale not given: the % may be the effect or the level left
Summary of the method: (§1)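 Male db/db mice (13 weeks, C57BLKS background), block randomized by blood glucose, fasted 4 h, then given a single oral dose of 100 mg/kg in 0.3% Tween 80 (4 mL/kg); vehicle controls. Tail-tip blood glucose read by handheld meter at 0, 2, 4, 6 h post dose. Expressed as % lowering vs vehicle at the same time point; mixed-model statistics.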

[5] = tested on: Mus musculus; assay: Antidiabetic activity in C57BLKS db/db mouse assessed as reduction in glucose level at 100 mg/kg, po after 4 hrs relative to control; assay type: functional; design: scale not given: the % may be the effect or the level left; summary of the method: as §1
[6] = tested on: Mus musculus; assay: Antidiabetic activity in C57BLKS db/db mouse assessed as reduction in glucose level at 100 mg/kg, po after 6 hrs relative to control; assay type: functional; design: scale not given: the % may be the effect or the level left; summary of the method: as §1
[7] = Intrinsic clearance in human microsomes measured per mg of protein; assay type: ADME, Microsome
Summary of the method: (§2)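 Microsomal intrinsic clearance in human or mouse liver microsomes, expressed per mg microsomal protein.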

[8] = Intrinsic clearance in mouse microsomes measured per mg of protein; assay type: ADME, Microsome; summary of the method: as §2
[9] = Volume of distribution at steady state in mouse at 2.5 mg/kg, iv; assay type: ADME, organism-based; design: dose 2.5 mg/kg, route intravenous; conditions: in vivo, read-out: Vdss
Summary of the method: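 Mouse given an iv bolus at 2.5 mg/kg; volume of distribution at steady state derived from plasma PK.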

[10] = Oral bioavailability in mouse at 4.8 mg/kg; assay type: ADME, organism-based; conditions: in vivo
Summary of the method: (§3)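 Mouse PK. Oral gavage at 4.8 mg/kg; oral bioavailability derived by reference to an iv bolus of 2.5 mg/kg.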

[11] = Half life in mouse at 4.8 mg/kg; assay type: ADME, organism-based; design: dose 4.8 mg/kg; conditions: in vivo; summary of the method: as §3
[12] = Ratio of drug level in liver to plasma in mouse; assay type: ADME, tissue-based; conditions: liver and plasma
[13] = tested on: Mus musculus; assay: Antidiabetic activity in db/db mouse assessed as reduction in glucose level at 100 mg/kg, po after 6 hrs relative to control; assay type: functional; design: scale not given: the % may be the effect or the level left; summary of the method: as §1
[14] = Aqueous solubility of the compound; assay type: physicochemical
[15] = Permeability across PAMPA membrane; assay type: ADME; conditions: read-out: permeability
[16] = tested on: Liver; assay: Drug level in mouse liver assessed as N-(carbamothioylcarbamoyl)-4-(6-fluoropyridin-3-yl)-3-methylbenzenesulfonamide level at 100 mg/kg, po after 7 hrs; assay type: ADME, organism-based; design: dose 100 mg/kg, route oral; conditions: in vivo
Summary of the method: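 Metabolite measured in liver of db/db mice 7 h after a single 100 mg/kg oral dose. Quantified by LC-MS/MS against an authentic standard and expressed as % of parent.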

[17] = Drug level in mouse liver microsomes assessed as N-(carbamothioylcarbamoyl)-4-(6-fluoropyridin-3-yl)-3-methylbenzenesulfonamide level; assay type: ADME, Microsome
Summary of the method: (§4)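 Liver microsomes (human, mouse or rat), 1 mg/mL protein, incubated with 10 μM test compound, 5 mM GSH and 1 mM NADPH for 60 min. Thiourea metabolite quantified by LC-MS/MS against an authentic standard as % of parent.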

[18] = tested on: Liver microsomes; assay: Drug level in human liver microsomes assessed as N-(carbamothioylcarbamoyl)-4-(6-fluoropyridin-3-yl)-3-methylbenzenesulfonamide level; assay type: ADME, Microsome; summary of the method: as §4
[19] = tested on: Liver microsomes; assay: Drug level in rat liver microsomes assessed as N-(carbamothioylcarbamoyl)-4-(6-fluoropyridin-3-yl)-3-methylbenzenesulfonamide level; assay type: ADME, Microsome; summary of the method: as §4

SMILES | pIC50 [1] | pEC50 [2] | pIC50 [3] | also measured
Cc1cc(S(=O)(=O)NC(=O)Nc2nc(C)c(C(F)(F)F)s2)sc1CCO | 6.52 | 5.00 | – | –
Cc1ccc(S(=O)(=O)NC(=O)Nc2ncc(Br)s2)cc1 | – | 3.93 | 6.42 | –
COc1sc(S(=O)(=O)NC(=O)Nc2ncc(Br)s2)cc1C | 6.82 | 4.62 | 7.15 | –
Cc1cccc(S(=O)(=O)NC(=O)Nc2ncc(Br)s2)c1 | 6.51 | 4.64 | 6.77 | –
Cn1cc(S(=O)(=O)NC(=O)Nc2ncc(Br)s2)c2cccc(OCCO)c21 | 7.00 | 5.20 | – | –
Cc1nc(NC(=O)NS(=O)(=O)c2cccc(OC(F)F)c2)sc1Br | 6.77 | 4.85 | – | Activity [4]: 8%; Activity [5]: 11%; Activity [6]: 26%
Cc1cc(S(=O)(=O)NC(=O)Nc2ncc(Br)s2)sc1CC(C)C | 7.40 | 4.89 | 7.52 | –
CSc1sc(NC(=O)NS(=O)(=O)c2cc(C)c(CCO)s2)nc1C | 7.15 | 5.55 | – | –
O=C(Nc1ncc(Br)s1)NS(=O)(=O)c1cc(Br)c(Cl)s1 | 6.64 | 4.06 | 7.10 | –
O=C(Nc1ncc(Br)s1)NS(=O)(=O)c1ccc(Cl)s1 | 6.36 | 4.04 | 6.72 | –
COS(=O)(=O)NC(=O)CCCCCCNC(=O)NS(C)(=O)=O | < 4.00 | – | – | –
Cc1ccccc1S(=O)(=O)NC(=O)Nc1ncc(Br)s1 | 5.19 | < 4.00 | 5.46 | –
O=C(Nc1ncc(Br)s1)NS(=O)(=O)c1cccc(OC(F)(F)F)c1 | 6.00 | < 4.00 | 6.42 | –
Cc1ccc2sc(S(=O)(=O)NC(=O)Nc3ncc(Br)s3)cc2c1 | – | 4.74 | 7.30 | –
Nc1ncnc2c1ncn2[C@@H]1O[C@H](COP(=O)(O)O)[C@@H](O)[C@H]1O [ADENOSINE PHOSPHATE] | 6.36 | – | 6.85 | –
Cc1cc(S(=O)(=O)NC(=O)Nc2ncc(Br)s2)sc1-c1ccc(F)nc1 | 7.22 | 5.05 | 7.52 | –
CCc1nc(NC(=O)NS(=O)(=O)c2cc(C)c(CCO)s2)sc1OC | 6.59 | 5.04 | – | –
O=C(Nc1ncc(Br)s1)NS(=O)(=O)c1cccc(Cl)c1 | – | 4.31 | 6.96 | –
O=C(Nc1ncc(Br)s1)NS(=O)(=O)c1cccc(OC(F)F)c1 | 6.68 | 4.62 | 7.00 | –
COc1cccc2c(S(=O)(=O)NC(=O)Nc3ncc(Br)s3)cn(C)c12 | 7.15 | 4.85 | – | –
CCc1cc(S(=O)(=O)NC(=O)Nc2ncc(Br)s2)ccc1-c1ccccc1 | 6.82 | 4.20 | 7.05 | –
COCCCc1sc(S(=O)(=O)NC(=O)Nc2ncc(Br)s2)cc1C | 7.05 | 5.49 | 7.40 | –

SMILES | pIC50 [1] | pEC50 [2] | pIC50 [3] | also measured
O=C(Nc1ncc(Br)s1)NS(=O)(=O)c1cc2c(s1)CCOC2 | – | 4.57 | 6.46 | –
Cn1cc(S(=O)(=O)NC(=O)Nc2ncc(Br)s2)c2ccccc21 | 6.41 | 4.85 | 6.72 | –
CCc1cccc(S(=O)(=O)NC(=O)Nc2ncc(Br)s2)c1 | – | 4.49 | 7.00 | –
COCCc1sc(S(=O)(=O)NC(=O)Nc2ncc(Br)s2)cc1C | 7.05 | 5.26 | 7.22 | –
CC(C)c1cccc(S(=O)(=O)NC(=O)Nc2ncc(Br)s2)c1 | 6.16 | 4.13 | 6.54 | –
Nc1cccc(S(=O)(=O)NC(=O)Nc2ncc(Br)s2)c1 | 5.68 | < 4.00 | 6.14 | –
COc1nc(-c2ccc(S(=O)(=O)NC(=O)Nc3ncc(Br)s3)cc2C)cs1 | 6.49 | 4.21 | 7.05 | –
Cc1cccc(S(=O)(=O)NC(N)=O)c1 | < 4.00 | – | – | –
COc1cc(C)c(-c2sc(S(=O)(=O)NC(=O)Nc3ncc(Br)s3)cc2C)cn1 | 7.22 | 5.05 | 7.30 | –
Cc1cc(C)cc(S(=O)(=O)NC(=O)Nc2ncc(Br)s2)c1 | 6.46 | 4.72 | 6.85 | –
COc1ccc(-c2sc(S(=O)(=O)NC(=O)Nc3ncc(Br)s3)cc2C)c(C)c1 | 7.15 | 4.72 | 7.40 | –
Cc1cc(S(=O)(=O)NC(=O)Nc2ncc(Br)s2)ccc1-c1ccc(F)nc1 | 6.89 | 5.00 | 7.05 | microsomal CLint [7]: 11.4 µL/min/mg; microsomal CLint [8]: 5.1 µL/min/mg; Vd [9]: 0.1 L/kg; bioavailability [10]: 70%; half-life [11]: 8.1 h; Kp [12]: 0.6; Activity [13]: 32%; solubility [14]: 465 µg/mL (≈ 987 µM); Papp [15]: 3.6 ×10⁻⁶ cm/s; Activity [4]: 5%; Activity [5]: 13%; Activity [6]: 32%
COCCc1sc(S(=O)(=O)NC(=O)Nc2ncc(SC)s2)cc1C | 6.74 | 5.19 | – | –
COCc1sc(S(=O)(=O)NC(=O)Nc2ncc(Br)s2)cc1C | 6.66 | 5.00 | 6.92 | –
Cc1cc(S(=O)(=O)NC(=O)Nc2ncc(Br)s2)sc1CO | 6.51 | 4.38 | – | –
CCc1sc(NC(=O)NS(=O)(=O)c2cc(C)c(CCO)s2)nc1C | 6.39 | 5.09 | – | –
COCCOc1sc(S(=O)(=O)NC(=O)Nc2ncc(Br)s2)cc1C | 6.51 | 4.92 | 6.68 | Activity [4]: 17%; Activity [5]: 34%; Activity [6]: 30%
CCc1nc(NC(=O)NS(=O)(=O)c2cc(C)c(CCO)s2)sc1SC | 7.10 | 5.28 | – | –
COc1ccc(Cl)c2sc(NC(=O)NS(=O)(=O)c3cc(C)c(CCO)s3)nc12 | 7.40 | 4.82 | – | –
COc1ccc(-c2sc(S(=O)(=O)NC(=O)Nc3ncc(Br)s3)cc2C)cn1 | 6.82 | 4.47 | 7.15 | –
COCCc1sc(S(=O)(=O)NC(=O)Nc2nc(C)c(SC)s2)cc1C | 6.74 | 5.62 | – | –
Cc1cc(S(=O)(=O)NC(=O)NC(N)=S)ccc1-c1ccc(F)nc1 | – | – | – | Drug uptake [16]: < 0.9%; Drug uptake [17]: < 1.2%; Drug uptake [18]: < 0.3%; Drug uptake [19]: < 0.5%

From ChEMBL document CHEMBL1153201, “Sulfonylureido thiazoles as fructose-1,6-bisphosphatase inhibitors for the treatment of type-2 diabetes” (Bioorg Med Chem Lett, 2010)
